pIC50: −log10 of the molar value.
Target: Proto-oncogene tyrosine-protein kinase Src (Rattus norvegicus, UniProt Q9WUD9)
Test: Inhibition of v-Src tyrosine kinase autophosphorylation in SR3Y1 cells after 15 hr
Method in brief: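 SR-3Y1 cells exposed to drug 15 h, lysed on ice 20 min in Tris pH 7.5 RIPA-type buffer with protease inhibitors and 1 mM vanadate. Equal-protein lysates run on SDS-PAGE, blotted with anti-phosphotyrosine antibody, HRP secondary, ECL detection. IC50 = concentration halving tyrosine phosphorylation.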

Chain of Proto-oncogene tyrosine-protein kinase Src (Q9WUD9 2-536 limits assumed): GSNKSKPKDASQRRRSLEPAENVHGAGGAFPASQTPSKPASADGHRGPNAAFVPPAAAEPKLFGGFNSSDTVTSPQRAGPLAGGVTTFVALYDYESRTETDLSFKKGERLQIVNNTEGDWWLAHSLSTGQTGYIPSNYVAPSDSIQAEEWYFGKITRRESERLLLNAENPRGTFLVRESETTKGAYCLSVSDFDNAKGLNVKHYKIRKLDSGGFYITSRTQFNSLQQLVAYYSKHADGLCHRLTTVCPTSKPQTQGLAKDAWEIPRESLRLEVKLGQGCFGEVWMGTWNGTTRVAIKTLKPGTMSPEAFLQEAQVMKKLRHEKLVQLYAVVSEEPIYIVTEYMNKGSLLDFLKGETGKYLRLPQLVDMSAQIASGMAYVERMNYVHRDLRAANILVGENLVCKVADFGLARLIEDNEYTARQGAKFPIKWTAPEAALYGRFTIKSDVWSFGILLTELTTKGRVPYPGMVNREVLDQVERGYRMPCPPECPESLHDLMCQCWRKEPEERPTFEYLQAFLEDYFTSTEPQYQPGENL

pIC50: 7.89
SMILES: C[C@@H]1C[C@H]2O[C@@H]2\C=C/C=C/C(=N\OCC(=O)N2CCN(C)CC2)Cc2c(Cl)c(O)cc(O)c2C(=O)O1 [16-Chloro-17,19-dihydroxy-4-methyl-3,7-dioxa-tricyclo[13.4.0.0*6,8*]nonadeca-1(19),9,11,15,17-pentaene-2,13-dione 13-{O-[2-(4-methyl-piperazin-1-yl)-2-oxo-ethyl]-oxime}]

From BindingDB's records for doi:10.1021/jm030110r (Pharmaceutical Research Institute, 2003)
